Source: PubChem BioAssay
Wee1 degr inh: blocks degradation of human Wee1 kinase. P30291. HeLa Luc-Wee1K328M stability, luciferase luminescence; 100% = proteasome inhibitor MG132 effect. reporter increase, % at 5 µM. actives 1.2% (n = 220,000). AID 1321;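 active means activation above the mean of all tested compounds plus 3 SD, set per screening run, cut at about 8.8% in these data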;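 further: cells exposed to compound for 20 h before luminescence read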
Target sequence (P30291 whole entry K328M): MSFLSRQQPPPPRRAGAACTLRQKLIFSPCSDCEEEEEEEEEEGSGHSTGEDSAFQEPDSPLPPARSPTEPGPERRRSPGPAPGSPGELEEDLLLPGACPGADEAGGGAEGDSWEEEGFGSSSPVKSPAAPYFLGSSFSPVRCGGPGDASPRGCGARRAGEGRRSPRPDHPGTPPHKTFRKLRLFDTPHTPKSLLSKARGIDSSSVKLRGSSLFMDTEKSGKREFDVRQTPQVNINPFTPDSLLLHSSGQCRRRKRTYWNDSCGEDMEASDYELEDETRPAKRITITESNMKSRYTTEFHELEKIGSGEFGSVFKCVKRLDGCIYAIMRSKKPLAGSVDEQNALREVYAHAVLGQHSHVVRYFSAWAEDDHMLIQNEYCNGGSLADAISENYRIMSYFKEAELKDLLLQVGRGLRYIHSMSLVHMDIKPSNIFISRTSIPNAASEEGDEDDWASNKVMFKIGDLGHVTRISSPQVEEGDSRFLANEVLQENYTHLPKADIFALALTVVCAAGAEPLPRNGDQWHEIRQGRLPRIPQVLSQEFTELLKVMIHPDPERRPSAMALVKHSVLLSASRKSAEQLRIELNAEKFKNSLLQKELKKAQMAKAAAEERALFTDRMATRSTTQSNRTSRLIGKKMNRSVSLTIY
Runt-CBFb FRET: blocks binding of human RUNX1 Runt domain to CBFb; Cerulean-Runt/Venus-CBFb FRET ratio 530/480, 1 h; actives 0.46% (n = 220,000); inhibition, % at 20 µM;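 active means inhibition over about 50% at 20 µM in the single-dose screen, limit read from the data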
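Measured by: fluorescence energy transfer, 422 nm excitation, 530/480 nm emission; test system: Cerulean-tagged RUNX1 Runt domain (FRET donor) fusion protein; buffer or medium: Tris pH 7.5 buffer with BSA; compound: one dose, 20 µM compound, 1% DMSO; times: two 1 h room-temperature incubations shielded from light; benchmarks: unlabeled CBFb 5 µM, positive control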
Efa HMGR inh: blocks class II HMG-CoA reductase of Enterococcus faecalis; inhibition, % at 10 µM; AID 1066; purified E. faecalis HMGR, NADPH absorbance 340 nm kinetic; actives 0.41% (n = 190,000);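 active means inhibition above a set limit, the median over all tested compounds plus 3 SD, cut at about 9.5% in these data; inconclusive means no clear call, values can overlap the other calls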;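 further: enzyme runs in reverse so mevalonate oxidation gives rising NADPH absorbance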
RanGTP-Impb inh: disruptors of Ran-importin-beta complex formation – biochemical, FRET, CFP-Ran, YFP-importin-beta, homogeneous, primary screen; cell-free CFP-Ran/YFP-importin-beta FRET ratio; inhibition, % (concentration not given with the values); actives 1.1% (n = 300,000);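 active means more than half of the replicate wells show a fall in the fluorescence ratio signal beyond about 16%, limit read from the data, passing the limit was not always enough; inconclusive means exactly half of the replicate wells pass the set limit; inactive means fewer than half of replicates pass the limit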
PHOSPHO1 inh: blocks human PHOSPHO1 phosphatase activity; recombinant PHOSPHO1, absorbance phosphatase assay; inhibition, % at 13.3 µM; actives 1.1% (n = 290,000); in the data active means inhibition above about 60%
Runt-SMMHC FRET: blocks binding of human RUNX1 Runt domain to CBFb-SMMHC | Q01196+Q13951 | AID 1434 | Cerulean-Runt/Venus-CBFb-SMMHC FRET ratio 530/480, 1 h | inhibition, % at 20 µM | actives 0.74% (n = 220,000);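 active means mean inhibition across duplicate retests at 20 µM reaching about 50%, limit read from the data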;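 further: inhibitors lower the FRET ratio by blocking Runt binding to CBFb-SMMHC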
Each line names hits and unclear results; the compound was inactive in the other large screens. In the library only some 3.4% were active in any assay of this set; here they are far more common.

COCc1cc(=O)[nH]c(Nc2nc3ccc(C)cc3o2)n1	Wee1 degr inh 8.9
CCO[C@@H]1OC(C(=O)O)=C[C@H](c2ccc(C(F)(F)F)cc2)[C@H]1CCCO	none
Cc1ccc(-c2nnc(SCC(N)=O)nc2-c2ccc(C)cc2)cc1	none (no result: Wee1 degr inh, Runt-CBFb FRET, Efa HMGR inh, Runt-SMMHC FRET)
CC1CCCCN1C(=O)COc1ccc2ccc(=O)oc2c1 (stereo unspecified)	none
O=C(Nc1ccccn1)c1cc2cc([N+](=O)[O-])ccc2s1	Wee1 degr inh 9.4
CCCCn1c(-c2ccc([N+](=O)[O-])cc2)n[nH]c1=S	PHOSPHO1 inh 102
COc1ccc(NC(=O)COc2cc(C)cc(C)c2)cc1S(=O)(=O)N1CCCCC1	none (no result: Wee1 degr inh, Runt-CBFb FRET, Efa HMGR inh, PHOSPHO1 inh, Runt-SMMHC FRET)
CC1(C(=O)CSc2nc3ccccc3[nH]2)CCC(=O)O1 (stereo unspecified)	none
CC(C)N1CCc2c(sc(NC(=O)C3CCCCC3)c2C(N)=O)C1	RanGTP-Impb inh 133.7 (no result: Wee1 degr inh, Runt-CBFb FRET, Efa HMGR inh, Runt-SMMHC FRET)
Clc1ccc2nc(N3CCCCC3)sc2c1	Wee1 degr inh 11
Cc1ccsc1C(=O)NCCc1nnc2ccccn12	none (no result: Wee1 degr inh, Runt-CBFb FRET, Efa HMGR inh, Runt-SMMHC FRET)
CCCCn1c(=NC(=O)c2cccnc2)c(C(=O)OCC)cc2c(=O)n3ccccc3nc21	Runt-CBFb FRET 93, RanGTP-Impb inh 82, Runt-SMMHC FRET 62
O=C(COc1ccccc1)N=C1SC2CS(=O)(=O)CC2N1c1ccccc1F (stereo unspecified)	none (no result: Wee1 degr inh, Runt-CBFb FRET, Efa HMGR inh, Runt-SMMHC FRET)
O=C(Nc1ccccn1)c1ccc([N+](=O)[O-])cc1Cl	none
COc1ccc(C(=O)c2c(C(F)(F)F)oc3c2C(=O)c2ccccc2C3=O)cc1OC	PHOSPHO1 inh 82
O=c1c(/C=C(\O)c2ccc(F)cc2)nc2ccccc2n1-c1ccccc1	RanGTP-Impb inh 77
CC(=O)N1CCc2c(sc(NC(=O)CN3C(=O)CCC3=O)c2C(N)=O)C1	RanGTP-Impb inh 23
CCCc1nc2oc3c(NCCCN(C)C)ncnc3c2c2c1CCCC2	PHOSPHO1 inh 61 (no result: Efa HMGR inh)
COCC(=O)Nc1ccc(S(=O)(=O)Nc2ccccn2)cc1	none
COc1ccc(NC(=O)Nc2ccc(OC)cc2)cc1	none
C#CCOCCOCCOCCNc1nc(N2CCN(C(=O)[C@H](CCCCN)n3cc([C@@H](N)CC(C)C)nn3)CC2)nc(N2CCN(C(=O)[C@H](CCCCN)n3cc([C@@H](N)CC(C)C)nn3)CC2)n1	none
CCOC(=O)c1cc2c(=O)n3cc(C)ccc3nc2n(Cc2cccnc2)c1=N	none (no result: Wee1 degr inh, Efa HMGR inh, RanGTP-Impb inh)
O=[N+]([O-])c1cc(Br)cc(C=Nc2ccc3c(c2)OCO3)c1O	Wee1 degr inh 9.7 (no result: Efa HMGR inh)
Cn1c(=O)c(/C=C/c2ccccc2)nc2ccccc21	RanGTP-Impb inh 53, Runt-SMMHC FRET 99
COc1ccc(NC(=O)C2CCN(S(=O)(=O)c3cccc4nonc34)CC2)cc1OC	none (no result: Wee1 degr inh, Runt-CBFb FRET, Efa HMGR inh, Runt-SMMHC FRET)
Cc1cc(/C=C2\SC(=S)N(Cc3ccco3)C2=O)c(C)n1-c1cccnc1	RanGTP-Impb inh 21
Cc1cccc(N(Cc2cc3ccc(C)cc3[nH]c2=O)C(=O)c2ccco2)c1	PHOSPHO1 inh 70 (no result: Efa HMGR inh)
COc1ccc(OC)c(NC(=O)NNC(=O)CCCOc2ccc(Cl)cc2C)c1	Efa HMGR inh 16
CCCCc1nnc(NC(=O)C(C)Sc2nc(N)cc(=O)[nH]2)s1 (stereo unspecified)	RanGTP-Impb inh inconclusive
O=C1N(Cc2cccc(Cl)c2)C[C@@H]2C[C@@H](c3ccccn3)N3CCC[C@@]123	Wee1 degr inh 9.4
Nc1nc2ccccc2n1C(=O)c1ccc(F)cc1	none
Cc1ccc(OCC(O)Cn2c3ccccc3c3ccccc32)cc1 (stereo unspecified)	none
O=C(/C=C/c1ccccc1)Nc1ccc(N2CCCCC2)cc1	Wee1 degr inh 9.0
Cc1ccc(Cc2cnc(NC(=O)c3ccco3)s2)cc1	none
N#CC1=C(N)C2=C(N3CCCCC3)CCCC2C1(C#N)C#N (stereo unspecified)	none
CCn1c(CSc2nc3ccccc3s2)nnc1SCC(=O)c1ccc(Cl)cc1	PHOSPHO1 inh 73
CCOc1ccc(-n2nc(C(=O)NCCOC)c3ccccc3c2=O)cc1	none (no result: RanGTP-Impb inh)
CC12CCC(CC1)C(C)(C)O2	none (no result: Wee1 degr inh, Runt-CBFb FRET, Efa HMGR inh, PHOSPHO1 inh, Runt-SMMHC FRET)
CCCCCCCCCCCC(=O)NC1CCS(=O)(=O)C1 (stereo unspecified)	none
CCOC(=O)C/C(N)=N/NC(=O)c1ccc(Cl)cc1Cl	Wee1 degr inh 11, RanGTP-Impb inh inconclusive
O=C(O)COCC(=O)N1CCCN(c2nccc(C(F)(F)F)n2)CC1	none (no result: Wee1 degr inh, Runt-CBFb FRET, Efa HMGR inh, PHOSPHO1 inh, Runt-SMMHC FRET)
COc1ccc2[nH]c3c(c2c1)CCn1c-3nc2ccccc2c1=O	Wee1 degr inh 13 (no result: RanGTP-Impb inh)
Cc1cc(C(=O)Nc2ccc(N3CCCCC3)cc2)no1	Wee1 degr inh 9.1 (no result: Efa HMGR inh)
COC(=O)CN1C(=O)S/C(=C/c2ccc(N3CCCCC3)o2)C1=O	none
COc1ccccc1N1CCN(CCCCOc2ccc(C)cc2C)CC1	RanGTP-Impb inh inconclusive (no result: Wee1 degr inh, Runt-CBFb FRET, Efa HMGR inh, Runt-SMMHC FRET)
CCc1ccccc1S(=O)(=O)Cc1ccc(C(=O)NCc2cccs2)o1	Efa HMGR inh 9.8
c1cncc(CNC2CCCc3ccccc32)c1 (stereo unspecified)	none
CCOC(=O)c1sc2nc3n(c(=O)c2c1C)CCC(C)CC3 (stereo unspecified)	PHOSPHO1 inh 78
